Results reported in ChEMBL document CHEMBL1126238, “Chemical and enzyme-mediated oxidation of the serotonergic neurotoxin 5,7-dihydroxytryptamine: mechanistic insights” (J Med Chem, 1992).

Key:
Assay type in all cases: ADME
[1] = Effect of transition metal ion Mn2+ (50 uM) on the initial rate of oxygen consumption during the autooxidation
Method in brief: (§1)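 5,7-Dihydroxytryptamine (1.0 mM) in 3.0 mL air-saturated pH 7.4 phosphate buffer (ionic strength 0.1), 37 °C, with metal ion and/or chelator (DTPA or EDTA) added; Cu2+ supplied as CuSO4. The initial O2 consumption rate (nmol O2/min) was read with a Clark-type oxygen electrode. Values are mean (n ≥ 2) ± SD.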

[2] = Effect of transition metal ion and complexing agent Cu2+ (10 uM) +DTPA (1 uM) on the initial rate of oxygen consumption during the autooxidation; method in brief: as §1
[3] = Influence of ceruplasmin enzyme (10.5 units/mL) on the initial rate of oxygen consumption at a pH of 6.4.; details: pH 6.4
Method in brief: (§2)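 5,7-Dihydroxytryptamine (1.0 mM) in 3.0 mL air-saturated phosphate buffer (ionic strength 0.1) at the stated pH, with bovine ceruloplasmin or mushroom tyrosinase at the listed units/mL. Initial O2 consumption (nmol O2/min) was recorded with a Clark-type oxygen electrode.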

[4] = Effect of transition metal ion [Fe3+] (10 uM) on the initial rate of oxygen consumption during the autooxidation; method in brief: as §1
[5] = Effect of complexing agent EDTA (1 uM) on the initial rate of oxygen consumption during the autooxidation; method in brief: as §1
[6] = Influence of Catalase (100 ug/mL) on the transition metal [Fe3+] (100 uM) ion mediated autoxidation.
Method in brief: (§3)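 5,7-Dihydroxytryptamine (1.0 mM, 3.0 mL) in pH 7.4 phosphate buffer (ionic strength 0.1) at 37 °C. Runs contained 10 μM Cu2+ (as CuSO4) or 100 μM Fe2+, Fe3+ or Mn2+, alone or with catalase (100 μg/mL) or SOD (333 units/mL). The initial O2 uptake rate was measured by Clark-type oxygen electrode. Values are mean (n ≥ 2) ± SD.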

[7] = Influence of superoxide dismutase SOD (333 units/mL) on the transition metal [Fe3+] (100 uM) ion mediated autoxidation.; method in brief: as §3
[8] = Influence of tyrosinase enzyme (36 units/mL) on the initial rate of oxygen consumption at a pH of 7.4.; details: pH 7.4; method in brief: as §2
[9] = Influence of superoxide dismutase SOD (333 units/mL) on the transition metal Cu2+ (10 uM) ion mediated autoxidation.; method in brief: as §3
[10] = Effect of transition metal ion Mn2+ (100 uM) on the initial rate of oxygen consumption during the autooxidation; method in brief: as §1
[11] = Influence of Catalase (100 ug/mL) on the transition metal [Fe2+] (100 uM) ion mediated autoxidation.; method in brief: as §3
[12] = Influence of ceruplasmin enzyme (42.0 units/mL) on the initial rate of oxygen consumption at a pH of 7.4.; details: pH 7.4; method in brief: as §2
[13] = Effect of transition metal ion and complexing agent Mn2+ (100 uM) +EDTA (10 uM) on the initial rate of oxygen consumption during the autooxidation; method in brief: as §1
[14] = Effect of transition metal ion and complexing agent [Fe2+] (100 uM) +EDTA (10 uM) on the initial rate of oxygen consumption during the autooxidation; method in brief: as §1
[15] = Influence of peroxidase enzyme (5 units/mL) on the initial rate of oxygen consumption at a pH of 7.4.; details: pH 7.4
Method in brief: (§4)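 Substrate 5,7-dihydroxytryptamine, 1.0 mM, in 3.0 mL air-saturated pH 7.4 phosphate buffer (ionic strength 0.1). Peroxidase was added at the listed units/mL, either with 1.0 mM H2O2 or with no H2O2. The initial O2 consumption rate was measured with a Clark-type oxygen electrode.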

[16] = Effect of transition metal ion and complexing agent [Fe3+] (100 uM) +EDTA (10 uM) on the initial rate of oxygen consumption during the autooxidation; method in brief: as §1
[17] = Influence of ceruplasmin enzyme (21.0 units/mL) on the initial rate of oxygen consumption at a pH of 7.4.; details: pH 7.4; method in brief: as §2
[18] = Effect of transition metal ion [Fe2+] (50 uM) on the initial rate of oxygen consumption during the autooxidation; method in brief: as §1
[19] = Influence of tyrosinase enzyme (9 units/mL) on the initial rate of oxygen consumption at a pH of 7.4.; details: pH 7.4; method in brief: as §2
[20] = Effect of transition metal ion Cu2+ (10 uM) on the initial rate of oxygen consumption during the autooxidation; method in brief: as §1
[21] = Effect of transition metal ion Cu2+ (20 uM) on the initial rate of oxygen consumption during the autooxidation; method in brief: as §1
[22] = Effect of transition metal ion and complexing agent Cu2+ (10 uM) +EDTA (1 uM) on the initial rate of oxygen consumption during the autooxidation; method in brief: as §1
[23] = Effect of complexing agent DTPA (0.5 uM) on the initial rate of oxygen consumption during the autooxidation; method in brief: as §1
[24] = Effect of transition metal ion Cu2+ (1 uM) on the initial rate of oxygen consumption during the autooxidation; method in brief: as §1
[25] = Effect of transition metal ion [Fe3+] (200 uM) on the initial rate of oxygen consumption during the autooxidation; method in brief: as §1
[26] = Influence of Catalase (100 ug/mL) on the transition metal Cu2+ (10 uM) ion mediated autoxidation.; method in brief: as §3
[27] = Effect of transition metal ion [Fe2+] (10 uM) on the initial rate of oxygen consumption during the autooxidation; method in brief: as §1
[28] = Effect of transition metal ion Cu2+ (40 uM) on the initial rate of oxygen consumption during the autooxidation; method in brief: as §1
[29] = Effect of transition metal ion Mn2+ (10 uM) on the initial rate of oxygen consumption during the autooxidation; method in brief: as §1
[30] = Effect of transition metal ion and complexing agent [Fe2+] (100 uM) +DTPA (10 uM) on the initial rate of oxygen consumption during the autooxidation; method in brief: as §1
[31] = Effect of transition metal ion and complexing agent [Fe3+] (100 uM) +DTPA (10 uM) on the initial rate of oxygen consumption during the autooxidation; method in brief: as §1
[32] = Influence of superoxide dismutase SOD (333 units/mL) on the transition metal [Fe2+] (100 uM) ion mediated autoxidation.; method in brief: as §3
[33] = Effect of transition metal ion [Fe3+] (50 uM) on the initial rate of oxygen consumption during the autooxidation; method in brief: as §1
[34] = Effect of transition metal ion [Fe2+] (200 uM) on the initial rate of oxygen consumption during the autooxidation; method in brief: as §1
[35] = Influence of peroxidase enzyme (15 units/mL) on the initial rate of oxygen consumption at a pH of 7.4.; details: pH 7.4; method in brief: as §4
[36] = Influence of Catalase (100 ug/mL) on the transition metal Mn2+ (100 uM) ion mediated autoxidation.; method in brief: as §3
[37] = Initial rate of oxygen consumption during the autooxidation of the compound.; method in brief: as §1
[38] = Influence of superoxide dismutase SOD (333 units/mL) on the transition metal Mn2+ (100 uM) ion mediated autoxidation.; method in brief: as §3
[39] = Effect of transition metal ion and complexing agent Mn2+ (100 uM) +DTPA (10 uM) on the initial rate of oxygen consumption during the autooxidation; method in brief: as §1
[40] = Effect of transition metal ion [Fe2+] (100 uM) on the initial rate of oxygen consumption during the autooxidation; method in brief: as §1
[41] = Effect of complexing agent DTPA (1 uM) on the initial rate of oxygen consumption during the autooxidation; method in brief: as §1
[42] = Influence of tyrosinase enzyme (4.5 units/mL) on the initial rate of oxygen consumption at a pH of 7.4.; details: pH 7.4; method in brief: as §2
[43] = Effect of transition metal ion [Fe3+] (100 uM) on the initial rate of oxygen consumption during the autooxidation; method in brief: as §1
[44] = Influence of tyrosinase enzyme (18 units/mL) on the initial rate of oxygen consumption at a pH of 7.4.; details: pH 7.4; method in brief: as §2
[45] = Effect of complexing agent DTPA (10 uM) on the initial rate of oxygen consumption during the autooxidation; method in brief: as §1
[46] = Influence of peroxidase enzyme (10 units/mL) on the initial rate of oxygen consumption at a pH of 7.4.; details: pH 7.4; method in brief: as §4
[47] = Influence of ceruplasmin enzyme (10.5 units/mL) on the initial rate of oxygen consumption at a pH of 7.4.; details: pH 7.4; method in brief: as §2

SMILES: NCCc1c[nH]c2c(O)cc(O)cc12
- Rate of O2 consumption [1]: 70 nM/min
- Rate of O2 consumption [2]: 32.1 nM/min
- Rate of O2 consumption [3]: 453 nM/min
- Rate of O2 consumption [4]: 50 nM/min
- Rate of O2 consumption [5]: 39.6 nM/min
- Rate of O2 consumption [6]: 51 nM/min
- Rate of O2 consumption [7]: 48.5 nM/min
- Rate of O2 consumption [8]: 304 nM/min
- Rate of O2 consumption [9]: 1583 nM/min
- Rate of O2 consumption [10]: 87 nM/min
- Rate of O2 consumption [11]: 328 nM/min
- Rate of O2 consumption [12]: 240 nM/min
- Rate of O2 consumption [13]: 51.3 nM/min
- Rate of O2 consumption [14]: 712 nM/min
- Rate of O2 consumption [15]: 79 nM/min
- Rate of O2 consumption [16]: 97 nM/min
- Rate of O2 consumption [17]: 129 nM/min
- Rate of O2 consumption [18]: 483 nM/min
- Rate of O2 consumption [19]: 126 nM/min
- Rate of O2 consumption [20]: 1490 nM/min
- Rate of O2 consumption [21]: 2244 nM/min
- Rate of O2 consumption [22]: 45.6 nM/min
- Rate of O2 consumption [23]: 24 nM/min
- Rate of O2 consumption [24]: 638 nM/min
- Rate of O2 consumption [25]: 125 nM/min
- Rate of O2 consumption [26]: 1524 nM/min
- Rate of O2 consumption [27]: 252 nM/min
- Rate of O2 consumption [28]: 2367 nM/min
- Rate of O2 consumption [29]: 61 nM/min
- Rate of O2 consumption [30]: 58 nM/min
- Rate of O2 consumption [31]: 39.2 nM/min
- Rate of O2 consumption [32]: 645 nM/min
- Rate of O2 consumption [33]: 68 nM/min
- Rate of O2 consumption [34]: 801 nM/min
- Rate of O2 consumption [35]: 102 nM/min
- Rate of O2 consumption [36]: 54.5 nM/min
- Rate of O2 consumption [37]: 34.1 nM/min
- Rate of O2 consumption [38]: 81.2 nM/min
- Rate of O2 consumption [39]: 36.7 nM/min
- Rate of O2 consumption [40]: 628 nM/min
- Rate of O2 consumption [41]: 24.2 nM/min
- Rate of O2 consumption [42]: 85 nM/min
- Rate of O2 consumption [43]: 86 nM/min
- Rate of O2 consumption [44]: 192 nM/min
- Rate of O2 consumption [45]: 23.6 nM/min
- Rate of O2 consumption [46]: 89 nM/min
- Rate of O2 consumption [47]: 71.4 nM/min
